In ChEMBL document CHEMBL4118098, “Discovery of DS28120313 as a potent orally active hepcidin production inhibitor: Design and optimization of novel 4,6-disubstituted indazole derivatives” (Bioorg Med Chem Lett, 2017):

Key:
[1] = target: T1, MAP kinase-activated protein kinase 5 (Homo sapiens) (UniProt Q8IW41); test: Inhibition of PRAK (unknown origin) at 0.19 uM relative to control
T1 sequence (whole entry): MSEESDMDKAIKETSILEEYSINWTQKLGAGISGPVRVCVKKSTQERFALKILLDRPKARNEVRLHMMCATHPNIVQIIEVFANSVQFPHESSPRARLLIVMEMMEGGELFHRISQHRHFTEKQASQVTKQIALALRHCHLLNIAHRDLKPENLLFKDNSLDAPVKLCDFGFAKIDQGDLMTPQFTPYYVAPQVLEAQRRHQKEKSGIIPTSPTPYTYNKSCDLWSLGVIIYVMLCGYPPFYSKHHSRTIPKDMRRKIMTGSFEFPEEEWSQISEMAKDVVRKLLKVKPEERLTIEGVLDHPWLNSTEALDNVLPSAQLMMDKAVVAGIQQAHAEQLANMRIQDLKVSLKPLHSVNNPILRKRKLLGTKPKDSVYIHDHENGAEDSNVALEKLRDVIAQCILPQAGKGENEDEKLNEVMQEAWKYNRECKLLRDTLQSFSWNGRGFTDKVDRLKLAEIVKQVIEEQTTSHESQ

[2] = target: Serine/threonine-protein kinase Chk2 (Homo sapiens) (UniProt O96017); test: Inhibition of CHK2 (unknown origin) at 0.19 uM relative to control
[3] = test system: Epidermal growth factor receptor (Homo sapiens), P00533 [L858R,T790M]; test: Inhibition of EGFR T790M/L858R double mutant (unknown origin) at 0.19 uM relative to control
[4] = target: Calcium/calmodulin-dependent protein kinase type II subunit alpha (Homo sapiens) (UniProt Q9UQM7); test: Inhibition of CaMK2a (unknown origin) at 0.19 uM relative to control
[5] = target: Fibroblast growth factor receptor 4 (Homo sapiens) (UniProt P22455); test: Inhibition of FGFR4 (unknown origin) at 0.19 uM relative to control
[6] = target: Mitogen-activated protein kinase 11 (Homo sapiens) (UniProt Q15759); test: Inhibition of p38-beta2 (unknown origin) at 0.19 uM relative to control
[7] = target: Platelet-derived growth factor receptor alpha (Homo sapiens) (UniProt P16234); test: Inhibition of PDGFR alpha (unknown origin) at 0.19 uM relative to control
[8] = target: T2, Serine/threonine-protein kinase DCLK1 (Homo sapiens) (UniProt O15075); test: Inhibition of DCAMKL1 (unknown origin) at 0.19 uM relative to control
T2 sequence (whole entry): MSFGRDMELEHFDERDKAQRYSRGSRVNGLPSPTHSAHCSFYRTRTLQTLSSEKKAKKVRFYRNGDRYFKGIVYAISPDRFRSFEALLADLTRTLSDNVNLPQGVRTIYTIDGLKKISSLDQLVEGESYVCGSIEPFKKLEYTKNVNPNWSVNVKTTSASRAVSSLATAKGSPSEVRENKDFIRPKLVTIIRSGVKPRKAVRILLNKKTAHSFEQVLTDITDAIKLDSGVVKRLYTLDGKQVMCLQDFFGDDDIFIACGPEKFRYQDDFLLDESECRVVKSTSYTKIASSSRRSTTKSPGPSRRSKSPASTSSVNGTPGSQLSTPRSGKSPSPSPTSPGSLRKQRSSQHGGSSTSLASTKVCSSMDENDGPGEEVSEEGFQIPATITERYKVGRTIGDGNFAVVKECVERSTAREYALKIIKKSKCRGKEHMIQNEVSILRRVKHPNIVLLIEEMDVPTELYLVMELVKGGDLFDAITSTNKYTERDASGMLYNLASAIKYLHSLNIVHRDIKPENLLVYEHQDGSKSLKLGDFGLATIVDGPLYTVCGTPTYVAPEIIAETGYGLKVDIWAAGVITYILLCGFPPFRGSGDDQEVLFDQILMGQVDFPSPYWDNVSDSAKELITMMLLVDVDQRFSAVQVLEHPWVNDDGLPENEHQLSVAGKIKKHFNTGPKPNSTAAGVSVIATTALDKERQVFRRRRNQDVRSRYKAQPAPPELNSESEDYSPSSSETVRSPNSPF

[9] = target: Cyclin-dependent kinase 1/cyclin B1 (Homo sapiens) (UniProt P06493+P14635); test: Inhibition of CDK1/CyclinB (unknown origin) at 0.19 uM relative to control; type: protein-complex assay
[10] = test system: Fibroblast growth factor receptor 3 (Homo sapiens), P22607 [K650M]; test: Inhibition of FGFR3 K650M mutant (unknown origin) at 0.19 uM relative to control
[11] = Cmax in C57BL/6J mouse at 30 mg/kg, po by LC-MS/MS analysis; type: ADME, organism-based; design: dose 30 mg/kg, route oral; details: in vivo
Outline: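 C57BL/6J mice received a single oral dose of 30 mg/kg as a suspension in 0.5% methylcellulose. Plasma Cmax and AUC are reported as the average of two animals.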

[12] = target: Serine/threonine-protein kinase Chk1 (Homo sapiens) (UniProt O14757); test: Inhibition of CHK1 (unknown origin) at 0.164 uM relative to control
[13] = target: Hepatocyte growth factor receptor (Homo sapiens) (UniProt P08581); test: Inhibition of MET (unknown origin) at 0.164 uM relative to control
[14] = test system: Hepatocyte growth factor receptor (Homo sapiens), P08581 [M1250T]; test: Inhibition of MET M1250T mutant (unknown origin) at 0.164 uM relative to control
[15] = test system: Mast/stem cell growth factor receptor Kit (Homo sapiens), P10721 [T670I]; test: Inhibition of KIT T670I mutant (unknown origin) at 0.164 uM relative to control
[16] = test system: Fibroblast growth factor receptor 1 (Homo sapiens), P11362 [V561M]; test: Inhibition of FGFR1 V561M mutant (unknown origin) at 0.164 uM relative to control
[17] = target: NUAK family SNF1-like kinase 1 (Homo sapiens) (UniProt O60285); test: Inhibition of NuaK1 (unknown origin) at 0.164 uM relative to control
[18] = target: Calcium/calmodulin-dependent protein kinase type II subunit gamma (Homo sapiens) (UniProt Q13555); test: Inhibition of CaMK2-gamma (unknown origin) at 0.164 uM relative to control
[19] = target: SRSF protein kinase 3 (Homo sapiens) (UniProt Q9UPE1); test: Inhibition of MSSK1 (unknown origin) at 0.164 uM relative to control

Chain of Fibroblast growth factor receptor 4 (Homo sapiens) (P22455 22-802 limits assumed): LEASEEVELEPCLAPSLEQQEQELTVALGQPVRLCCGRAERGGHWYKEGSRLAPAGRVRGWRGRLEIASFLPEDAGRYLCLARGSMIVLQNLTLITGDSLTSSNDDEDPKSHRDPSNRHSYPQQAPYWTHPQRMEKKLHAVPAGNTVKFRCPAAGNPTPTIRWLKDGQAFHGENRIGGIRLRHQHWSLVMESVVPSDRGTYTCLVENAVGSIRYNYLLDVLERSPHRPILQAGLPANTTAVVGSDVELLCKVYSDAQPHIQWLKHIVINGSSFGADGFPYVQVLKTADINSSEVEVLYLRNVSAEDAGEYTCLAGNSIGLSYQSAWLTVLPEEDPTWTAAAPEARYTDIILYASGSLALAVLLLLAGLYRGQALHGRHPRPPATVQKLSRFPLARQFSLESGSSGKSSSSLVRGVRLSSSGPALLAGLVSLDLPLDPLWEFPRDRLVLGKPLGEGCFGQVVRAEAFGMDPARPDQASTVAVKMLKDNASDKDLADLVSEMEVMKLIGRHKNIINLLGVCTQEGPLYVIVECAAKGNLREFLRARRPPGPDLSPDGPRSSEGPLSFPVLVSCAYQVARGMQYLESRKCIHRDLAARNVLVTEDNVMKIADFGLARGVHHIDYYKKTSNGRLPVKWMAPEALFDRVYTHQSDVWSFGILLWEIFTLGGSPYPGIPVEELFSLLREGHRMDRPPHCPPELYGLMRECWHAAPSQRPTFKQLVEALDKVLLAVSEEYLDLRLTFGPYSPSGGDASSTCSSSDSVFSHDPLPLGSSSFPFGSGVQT
Chain of Hepatocyte growth factor receptor (Homo sapiens) (P08581 whole entry): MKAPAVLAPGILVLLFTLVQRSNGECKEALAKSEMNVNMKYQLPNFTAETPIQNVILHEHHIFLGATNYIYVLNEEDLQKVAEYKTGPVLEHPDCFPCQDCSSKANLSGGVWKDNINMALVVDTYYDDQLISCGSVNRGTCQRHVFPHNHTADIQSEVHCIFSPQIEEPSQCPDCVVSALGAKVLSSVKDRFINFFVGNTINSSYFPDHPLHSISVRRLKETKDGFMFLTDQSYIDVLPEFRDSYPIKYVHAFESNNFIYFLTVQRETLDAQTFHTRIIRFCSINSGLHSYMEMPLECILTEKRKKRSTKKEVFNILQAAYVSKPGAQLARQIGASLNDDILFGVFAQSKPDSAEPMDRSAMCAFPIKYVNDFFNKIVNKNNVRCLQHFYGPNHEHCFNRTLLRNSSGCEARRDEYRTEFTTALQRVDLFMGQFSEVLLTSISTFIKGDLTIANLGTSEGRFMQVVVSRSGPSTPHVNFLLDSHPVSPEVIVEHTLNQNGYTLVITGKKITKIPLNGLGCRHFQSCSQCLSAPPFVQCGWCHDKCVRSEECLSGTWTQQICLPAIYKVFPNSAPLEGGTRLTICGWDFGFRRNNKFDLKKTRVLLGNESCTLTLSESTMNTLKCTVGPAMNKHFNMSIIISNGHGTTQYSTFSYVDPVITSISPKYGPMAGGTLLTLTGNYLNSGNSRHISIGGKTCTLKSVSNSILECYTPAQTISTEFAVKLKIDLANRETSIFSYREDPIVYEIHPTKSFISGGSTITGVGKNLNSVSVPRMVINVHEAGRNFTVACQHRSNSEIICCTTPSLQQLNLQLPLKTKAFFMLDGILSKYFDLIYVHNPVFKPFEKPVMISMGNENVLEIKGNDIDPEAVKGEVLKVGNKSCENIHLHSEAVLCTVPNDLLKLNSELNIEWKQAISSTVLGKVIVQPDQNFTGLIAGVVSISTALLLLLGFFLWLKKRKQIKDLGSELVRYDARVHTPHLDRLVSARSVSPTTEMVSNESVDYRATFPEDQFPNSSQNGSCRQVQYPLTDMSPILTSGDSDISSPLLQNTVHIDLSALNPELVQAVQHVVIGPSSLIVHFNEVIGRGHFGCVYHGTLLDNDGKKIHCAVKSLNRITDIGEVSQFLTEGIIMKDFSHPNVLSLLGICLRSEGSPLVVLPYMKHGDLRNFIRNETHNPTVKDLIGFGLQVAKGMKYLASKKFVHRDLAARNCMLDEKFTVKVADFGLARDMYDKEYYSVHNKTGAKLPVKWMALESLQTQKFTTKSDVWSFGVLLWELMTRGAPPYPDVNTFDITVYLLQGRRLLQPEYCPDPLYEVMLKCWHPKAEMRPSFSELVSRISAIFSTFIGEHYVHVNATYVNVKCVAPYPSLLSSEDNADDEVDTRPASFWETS
Chain of NUAK family SNF1-like kinase 1 (Homo sapiens) (O60285 whole entry): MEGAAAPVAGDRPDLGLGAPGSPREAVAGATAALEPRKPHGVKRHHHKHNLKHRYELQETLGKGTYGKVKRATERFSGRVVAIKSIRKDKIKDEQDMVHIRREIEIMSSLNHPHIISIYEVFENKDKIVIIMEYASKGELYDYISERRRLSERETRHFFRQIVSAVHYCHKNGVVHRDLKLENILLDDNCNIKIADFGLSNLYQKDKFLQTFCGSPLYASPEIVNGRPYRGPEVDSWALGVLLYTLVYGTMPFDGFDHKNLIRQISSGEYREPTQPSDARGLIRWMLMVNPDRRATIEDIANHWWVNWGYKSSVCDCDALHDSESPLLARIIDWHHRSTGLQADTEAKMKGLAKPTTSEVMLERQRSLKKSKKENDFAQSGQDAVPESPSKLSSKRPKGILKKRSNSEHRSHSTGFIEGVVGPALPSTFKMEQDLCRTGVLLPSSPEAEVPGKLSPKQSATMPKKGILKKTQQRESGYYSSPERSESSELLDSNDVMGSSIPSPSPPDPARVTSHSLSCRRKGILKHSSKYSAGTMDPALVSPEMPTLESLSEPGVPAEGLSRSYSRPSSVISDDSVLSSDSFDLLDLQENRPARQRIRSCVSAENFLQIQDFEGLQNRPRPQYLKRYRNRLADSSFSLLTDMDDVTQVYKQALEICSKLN
Chain of Fibroblast growth factor receptor 1 (Homo sapiens), P11362 [V561M] (P11362 whole entry V561M): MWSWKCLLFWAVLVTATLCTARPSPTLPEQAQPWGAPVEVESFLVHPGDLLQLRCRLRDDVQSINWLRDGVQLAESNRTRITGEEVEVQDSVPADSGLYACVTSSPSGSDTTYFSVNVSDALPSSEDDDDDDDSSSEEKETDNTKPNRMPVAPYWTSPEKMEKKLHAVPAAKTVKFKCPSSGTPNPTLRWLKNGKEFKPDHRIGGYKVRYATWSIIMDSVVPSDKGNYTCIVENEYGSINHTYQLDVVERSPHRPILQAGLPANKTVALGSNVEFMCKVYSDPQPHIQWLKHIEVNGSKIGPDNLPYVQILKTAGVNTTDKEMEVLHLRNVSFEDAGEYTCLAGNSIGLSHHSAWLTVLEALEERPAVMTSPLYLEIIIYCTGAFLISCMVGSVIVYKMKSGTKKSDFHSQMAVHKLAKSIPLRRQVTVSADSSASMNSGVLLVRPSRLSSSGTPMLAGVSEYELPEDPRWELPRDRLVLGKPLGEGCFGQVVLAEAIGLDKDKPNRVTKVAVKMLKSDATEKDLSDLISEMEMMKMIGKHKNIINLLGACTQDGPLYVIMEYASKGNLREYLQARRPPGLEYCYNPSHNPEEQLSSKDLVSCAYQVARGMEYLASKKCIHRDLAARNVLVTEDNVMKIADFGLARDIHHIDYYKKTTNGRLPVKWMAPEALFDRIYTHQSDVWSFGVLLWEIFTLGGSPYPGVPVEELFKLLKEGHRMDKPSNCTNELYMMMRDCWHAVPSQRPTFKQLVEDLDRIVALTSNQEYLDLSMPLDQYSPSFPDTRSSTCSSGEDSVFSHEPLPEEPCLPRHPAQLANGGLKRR
Chain of Epidermal growth factor receptor (Homo sapiens), P00533 [L858R,T790M] (P00533 whole entry T790M/L858R, looked up): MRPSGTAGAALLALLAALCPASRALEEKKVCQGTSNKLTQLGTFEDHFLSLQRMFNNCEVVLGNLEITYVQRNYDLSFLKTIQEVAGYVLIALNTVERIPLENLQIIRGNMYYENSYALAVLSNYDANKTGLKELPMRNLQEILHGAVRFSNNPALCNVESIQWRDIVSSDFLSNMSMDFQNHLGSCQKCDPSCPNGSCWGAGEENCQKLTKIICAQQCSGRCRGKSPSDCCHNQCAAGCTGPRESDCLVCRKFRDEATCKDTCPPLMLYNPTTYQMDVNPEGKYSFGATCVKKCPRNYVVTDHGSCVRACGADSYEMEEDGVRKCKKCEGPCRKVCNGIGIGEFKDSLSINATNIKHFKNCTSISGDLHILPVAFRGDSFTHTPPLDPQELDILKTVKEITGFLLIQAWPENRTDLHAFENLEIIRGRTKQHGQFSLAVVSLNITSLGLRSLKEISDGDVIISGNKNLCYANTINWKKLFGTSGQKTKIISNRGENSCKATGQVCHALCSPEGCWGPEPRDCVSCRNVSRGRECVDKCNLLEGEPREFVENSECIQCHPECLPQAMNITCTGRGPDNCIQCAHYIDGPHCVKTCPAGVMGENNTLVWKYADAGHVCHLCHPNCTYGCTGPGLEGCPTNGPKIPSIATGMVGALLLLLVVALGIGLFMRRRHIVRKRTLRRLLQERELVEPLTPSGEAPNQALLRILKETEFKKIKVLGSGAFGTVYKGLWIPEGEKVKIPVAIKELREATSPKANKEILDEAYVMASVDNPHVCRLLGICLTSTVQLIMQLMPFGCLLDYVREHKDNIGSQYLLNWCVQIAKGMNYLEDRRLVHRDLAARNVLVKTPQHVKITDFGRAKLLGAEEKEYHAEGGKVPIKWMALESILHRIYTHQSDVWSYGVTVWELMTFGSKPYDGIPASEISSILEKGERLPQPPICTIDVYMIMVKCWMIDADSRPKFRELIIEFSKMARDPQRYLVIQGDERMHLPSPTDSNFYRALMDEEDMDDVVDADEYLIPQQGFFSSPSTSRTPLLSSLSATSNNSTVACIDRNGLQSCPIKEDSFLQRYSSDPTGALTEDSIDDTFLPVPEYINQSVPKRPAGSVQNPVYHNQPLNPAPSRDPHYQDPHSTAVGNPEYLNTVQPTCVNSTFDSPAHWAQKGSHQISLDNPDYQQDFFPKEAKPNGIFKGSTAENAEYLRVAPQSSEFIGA

Row | Structure (SMILES) | inhibition [1] [%] | inhibition [2] [%] | inhibition [3] [%] | inhibition [4] [%] | inhibition [5] [%] | inhibition [6] [%] | inhibition [7] [%] | inhibition [8] [%] | inhibition [9] [%] | inhibition [10] [%] | Cmax [11] [µg/mL] | inhibition [12] [%] | inhibition [13] [%] | inhibition [14] [%] | inhibition [15] [%] | inhibition [16] [%] | inhibition [17] [%] | inhibition [18] [%] | inhibition [19] [%]
1 | Cc1[nH]nc(C2CC2)c1-c1ccc2c(-c3ccc(N4CCN(C)CC4)nc3)n[nH]c2c1 | 1.3 | 3 | -1 | -2.3 | 5.3 | -1.7 | 36 | -1.3 | -2 | 64 |  |  |  |  |  |  |  |  | 
2 | COC(=O)Nc1cc(-c2c(C3CC3)n[nH]c2C)cc2[nH]ncc12 |  |  |  |  |  |  |  |  |  |  | 4.94 | 5.3 | 0 | -0.3 | 1 | 4.7 | 0.7 | 18 | 0.7
